Reference: ChEMBL document CHEMBL1649102, “Stereochemical survey of digitoxin monosaccharides: new anticancer analogues with enhanced apoptotic activity and growth inhibitory effect on human non-small cell lung cancer cell” (ACS Med Chem Lett, 2011)

Columns and labels:
NCI-H460 [1] = experiment: Cytotoxicity against human NCI-H460 cells assessed as cell death at 50 nM after 12 hrs by Hoechst-33342 staining and propidium iodide staining; format: functional, cell-based; conditions: NCI-H460, 12 h
Method in brief: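 NCI-H460 cells were seeded at 50,000 cells/well for 12 h, then exposed 12 h in serum-free medium (DMSO <0.1%). Cells were stained with Hoechst 33342 (10 µg/ml) and propidium iodide (20 µg/ml) for 30 min at 37°C. Condensed or fragmented nuclei were scored by fluorescence microscopy, and apoptotic index = apoptotic/total nuclei ×100. Duplicate wells, ≥3 runs (N = 6).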

NCI-H460 [2] = experiment: Growth inhibition of human NCI-H460 cells after 48 hrs by MTT assay; format: functional; conditions: NCI-H460, 48 h
Method in brief: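 NCI-H460 cells in RPMI 1640 with 10% FBS were seeded at 10,000 cells/well for 12 h. Drug was diluted 1000× from DMSO into 1% FBS medium (DMSO <0.1%). Time-course runs used 50 nM; dose–response runs used 48 h exposure. Viability was read by MTT (4 h), with formazan dissolved in DMSO for 45 min and read at 562 nm. Triplicate wells, ≥3 runs (N = 9), two-way ANOVA.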

[3] = Growth inhibition of human NCI60 cells; format: functional
Method in brief: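 NCI-60 cell lines grown in RPMI 1640 with 5% FBS and 2 mM L-glutamine, plated at 5,000–40,000 cells/well and preincubated 24 h. Time-zero plates were TCA-fixed. Drug was given at five concentrations (10-fold or ½-log dilutions from DMSO stock) for 48 h at 37°C. Cells were TCA-fixed, stained with SRB, and read at 515 nm. GI50 is where [(Ti−Tz)/(C−Tz)]×100 = 50.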

C[C@H]1O[C@@H](O[C@H]2[C@@H](O)C[C@H](O[C@H]3[C@@H](O)C[C@H](O[C@H]4CC[C@@]5(C)[C@H](CC[C@@H]6[C@@H]5CC[C@]5(C)[C@@H](C7=CC(=O)OC7)CC[C@]65O)C4)O[C@@H]3C)O[C@@H]2C)C[C@H](O)[C@@H]1O [DIGITOXIN]
IC50 (NCI-H460 [1]): 357 nM | GI50 (NCI-H460 [2]): 10.7 nM

C[C@H]1O[C@@H](O[C@H]2[C@@H](O)C[C@H](O[C@H]3CC[C@@]4(C)[C@H](CC[C@@H]5[C@@H]4CC[C@]4(C)[C@@H](C6=CC(=O)OC6)CC[C@]54O)C3)O[C@@H]2C)C[C@H](O)[C@@H]1O
GI50 [3]: 50 nM

C[C@H]1O[C@H](O[C@H]2CC[C@@]3(C)[C@H](CC[C@@H]4[C@@H]3CC[C@]3(C)[C@@H](C5=CC(=O)OC5)CC[C@]43O)C2)C=C[C@@H]1O
GI50 [3]: 1 nM
